MrgX1 agonist = agonists of human MrgX1 receptor; Q96LB2; MrgX1-HEK293 cells, Fluo-4 calcium fluorescence, agonist mode; hits give high values; B-score at 10 µM; 310,000 tested, 0.44% active; AID 588627;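 active means calcium response B-score plate-corrected fluorescence ratio at least 3 library SD, with starting fluorescence B-score inside 5 SD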
Target sequence (Q96LB2 whole entry, looked up): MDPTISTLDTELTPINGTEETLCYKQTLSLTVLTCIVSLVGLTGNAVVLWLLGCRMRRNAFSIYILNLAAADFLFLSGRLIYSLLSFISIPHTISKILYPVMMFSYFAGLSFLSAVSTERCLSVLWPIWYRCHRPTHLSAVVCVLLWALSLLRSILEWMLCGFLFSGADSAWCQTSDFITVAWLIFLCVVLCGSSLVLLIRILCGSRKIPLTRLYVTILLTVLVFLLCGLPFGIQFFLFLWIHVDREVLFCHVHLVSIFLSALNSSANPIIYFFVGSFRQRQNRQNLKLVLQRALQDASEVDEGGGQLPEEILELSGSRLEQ
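Assay system: MrgX1-expressing HEK293 cells / Amount: fifteen thousand cells per well / Doses: test compound in the initial addition of three / Timing: cells plated overnight, dye loaded 0.5 h 37 °C, 0.5 h room temperature / Technique: kinetic calcium dye fluorescence, Fluo-4 NW / Control set: positive and negative controls per plate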
MrgX1 antagonist = human MrgX1 receptor antagonism, primary screen; Q96LB2; MRGX1-HEK293 calcium flux, Fluo-4, BAM8-22 antagonism; hits give low values; B-score at 10 µM; 310,000 tested, 1.3% active; AID 588676;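 active means calcium-response B-score plate-corrected more than 3 library SD below zero, starting fluorescence within 5 deviations, no agonist response on first addition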;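 further: peak minus trough fluorescence over baseline after final BAM8-22 challenge near maximal dose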
RGS4 pot = RGS4 potentiation or activation. HEK293 M3R/inducible RGS4, carbachol calcium flux Fluo4; hits give low values. B-score at 10 µM. 310,000 tested, 0.92% active;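 active means B-score of the integrated calcium signal more than 4 SD below the library mean, with starting fluorescence not abnormally high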;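 further: negative B-score means reduced calcium response which marks RGS4 activation or potentiation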
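Assay system: Inducible-RGS4 HEK293 cells carrying M3 receptor | Schedule: Compound preincubation 20 min at room temperature before agonist | Signal: Kinetic calcium fluorescence imaging with Fluo4-AM dye, 2 µM | Read-out basis: B score from integrated fluorescence ratio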
MrgX1 allo act = allosterically activates human MrgX1 receptor signaling | Q96LB2 | MrgX1-HEK293, Fluo-4 calcium flux, FDSS; hits give high values | B-score at 10 µM | 310,000 tested, 0.63% active | AID 588675;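 active means plate-corrected calcium response at least 3 library SD above typical, normal starting fluorescence, not activating the receptor alone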;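 further: compound read alongside a low EC10 to EC30 dose of BAM8-22 agonist; peak minus trough fluorescence over baseline measured at the second addition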
RGS4 block = inhibitors of human RGS4. P49798. HEK293 M3R/RGS4 inducible, Fluo-4 calcium flux; hits give high values; triggered by carbachol at its EC20. B-score at 10 µM. 310,000 tested, 0.45% active. AID 463165;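 active means B-score, a plate-corrected calcium signal, over three deviations above library mean, with baseline fluorescence within five deviations of library mean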;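 further: RGS4 expression induced by doxycycline in cells with stable M3 receptor; B-score is computed from the integrated fluorescence ratio over baseline after carbachol; higher B-score means a larger calcium signal and so more RGS4 inhibition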
Target sequence (P49798 whole entry, looked up): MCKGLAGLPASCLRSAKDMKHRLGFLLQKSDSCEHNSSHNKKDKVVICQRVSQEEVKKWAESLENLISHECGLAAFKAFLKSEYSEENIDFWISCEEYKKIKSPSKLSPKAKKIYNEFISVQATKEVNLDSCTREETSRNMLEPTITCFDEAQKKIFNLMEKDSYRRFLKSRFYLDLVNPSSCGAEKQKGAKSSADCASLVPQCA
Hep lipid drop = modulators of hepatic lipid droplet formation; AML12 mouse hepatocytes, oleate lipid droplets, BODIPY imaging; inhibition, % at 6.5 µM; 240,000 tested, 0.4% active; AID 1656;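 active means lipid droplet intensity inhibited by at least 50%, with more than 500 cells counted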
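Assay system: AML12 hepatocytes (mouse); Probe or stimulus: oleic acid at 100 µM to induce lipid droplet formation; Dosing: compound at 6.5 µM only; Schedule: compound with oleate, overnight; Detection: fluorescence imaging, 20x objective, two fields per well; Measure: % inhibition of lipid droplet signal.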
RGS4 block valid = RGS4 inhibitor validation; AID 492999; shares compounds with RGS4 block; HEK293 M3R/RGS4, carbachol calcium Fluo-4 fluorescence; carbachol added at its EC20; 0 = buffer wells, 100 = carbachol control; 1,700 tested, 65% active; calcium response, % at 10 µM;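 active means duplicate-averaged calcium response above the buffer-only control mean plus 5 SD of those controls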;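 further: integrated fluorescence ratio F max minus min over baseline F0; higher response in RGS4-induced cells means RGS4 inhibition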
M3R Ca ctr = non-induced cell nonspecific activity of RGS4 inhibitors | shares compounds with RGS4 block | HEK293 M3R non-induced, carbachol calcium Fluo-4; submaximal (EC20) carbachol stimulus; buffer wells 0%, carbachol control wells 100% | activity (percent), % at 10 µM | 1,900 tested, 20% active; call rule not given here;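 further: RGS4 induction absent so cells express M3R without RGS4; higher means more calcium signal and flags a non-specific hit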
M3R basal Ca ctr = second counter-screen for RGS4 inhibitors: non-induced cells without carbachol; shares compounds with RGS4 block; HEK293 M3R/RGS4 non-induced, Fluo-4 calcium, no carbachol; normalised: buffer wells 0%, carbachol wells 100%; calcium response (agonist-mode artifact), % at 10 µM; 1,900 tested, 22% active; AID 493001;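 active means duplicate-averaged calcium rise in uninduced cells above buffer wells' mean plus 5 SD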
Active calls of the source: *; i = inactive; . = no result given. This is a sample that favours compounds with a hit; in the whole collection about 3.8% have one here.

SMILES	MrgX1 agonist	MrgX1 antagonist	RGS4 pot	MrgX1 allo act	RGS4 block	Hep lipid drop	RGS4 block valid	M3R Ca ctr	M3R basal Ca ctr
Cc1nc(NCCc2ccc(O)cc2)c2nnn(Cc3ccccc3)c2n1	i	i	i	i	i	-11.2	.	.	.
Cc1cc(C)cc(N(CC(=O)NC2CCCC2)C(=O)CCC(=O)Nc2nc(C)cs2)c1	i	i	i	i	i	18.7	.	.	.
Cc1cc(C(=O)Nc2nc3ccc(Cl)cc3s2)nn1C	i	i	i	i	5.01*	12.4	10.5%*	i	i
C=CCOc1nc2sc(C)c(C)c2c(=O)n1-c1ccccc1	i	i	i	i	6.04*	.	i	i	i
CC(=O)Oc1ccc(C(=O)Nc2cc(NC(=O)c3ccc(OC(C)=O)cc3)cc(C(=O)NC(C)(C)C)c2)cc1	i	i	i	i	i	3.7	.	.	.
O=C1N[C@H](C(=O)O)CS1	i	i	i	i	i	.	.	.	.
CCOC(=O)c1c(NC(=O)C(=O)N/N=C/c2ccc(O)c(OC)c2)sc2c1CCCCC2	i	i	i	i	12.1*	3.5	37.0%*	53.5%*	18.5%*
COC(=O)c1ccc(COc2ccccc2/C=C(\C#N)C(=O)NC(C)C)cc1	i	i	i	i	i	3.3	.	.	.
CCCCC1=CC2=C(c3ccco3)C(=O)C(C)(OC(=O)c3ccc(OC)cc3)C(=O)C2=CN1CC(C)C (stereo not drawn)	i	i	i	i	6.75*	0.9	5.0%*	i	i
COc1ccc(N/C=C/c2nc(SC)nnc2C)cc1	i	i	i	i	i	15.9	.	.	.
O=C(Nc1ccc2nc3n(c(=O)c2c1)CCCCC3)c1c(F)ccc([N+](=O)[O-])c1F	37.3*	i	i	i	5.16*	-33.5	33.0%*	i	12.0%*
Cc1[nH]n(-c2ccc(Cl)cc2)c(=O)c1C=Nc1ccc(S(=O)(=O)N2CCOCC2)cc1	i	i	i	i	6.27*	.	31.5%*	55.0%*	i
O=C(Nc1cc(Cl)ccc1Cl)c1ccc(-c2ccccc2)cc1	i	i	i	i	i	28.9	.	.	.
CCn1c2ccccc2c2cc(NC(=O)CSc3nnc(-c4ccccc4OC)n3N)ccc21	i	i	i	i	i	.	.	i	i
C[C@]12C(=O)N(c3cccc(F)c3)C(=O)N1[C@@H]1c3ccccc3OC[C@@H]1[C@H]2c1ccccc1	i	i	i	i	i	3.7	i	i	i
COc1cc(/C=N/NC(=O)C2CC(=O)N(c3ccc(C)cc3)C2)cc(OC)c1OC (stereo not drawn)	i	i	i	i	i	2.7	.	.	.
CCn1nc(NS(=O)(=O)c2ccccc2)c2cc3cccc(C)c3nc21	i	i	i	i	i	-1.7	.	i	i
Cc1cccc(Cn2cc(/C=C/[N+](=O)[O-])c3ccccc32)c1	i	i	i	i	i	.	.	.	.
CCOCCCNC(=O)CN1C(=O)CSc2ccc(S(=O)(=O)N3CCOCC3)cc21	i	i	i	i	i	3.1	i	i	i

Bioassay records as filed in PubChem BioAssay.
